Data as given in ChEMBL document CHEMBL1221164, “Small molecules that delay S phase suppress a zebrafish bmyb mutant” (2005).
Activity calls are given as the source filed them. The calls are words filed in the database; no cut-off is given here.

Columns and labels:
[1] = organism: Danio rerio; test: Inhibition of B-myb-mediated mitotic deffects in zebrafish bmyb mutant crb embryos at 50 mM
Outline: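 crb heterozygote intercross embryos exposed from 4 hpf to 24 hpf at 28.5 °C in E3 with 1% DMSO (aphidicolin […]; hydroxyurea 50 mM). Fixed in 4% paraformaldehyde, whole-mount stained for phospho-histone H3 (Ser10), genotyped by RFLP. pH3-positive cells counted in the tail distal to the yolk extension, or mutant phenotype scored by eye.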

[2] = organism: Danio rerio; test: Inhibition of B-myb-mediated mitotic deffects in zebrafish bmyb mutant crb embryos at 50 mM
[3] = organism: Danio rerio; test: Inhibition of B-myb-mediated mitotic deffects in zebrafish bmyb mutant embryo assessed as intra-Sphase and G2/M checkpoint inhibition at 10 ug/ml
Outline: (§1)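 crb embryos given 2 mM caffeine or none at 4 hpf. Thirty minutes later […] aphidicolin added, then incubated overnight to 24 hpf at 28.5 °C in E3 with 1% DMSO. Mitotic accumulation read by whole-mount phospho-histone H3 staining, with pH3-positive cells counted in the tail distal to the yolk extension.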

[4] = organism: Danio rerio; test: Inhibition of B-myb-mediated mitotic deffects in zebrafish bmyb mutant embryo assessed as intra-Sphase and G2/M checkpoint inhibition in presence of 2 mM caffeine at 10 ug/ml; outline: as §1
[5] = target: T1, B-myb (Danio rerio) (UniProt Q4KMF7); test: Inhibition of B-myb-mediated mitotic deffects in wild-type zebrafish embryo assessed as accumulation of cells in early S phase at […] at 24 hrs post fertilization for 6 hrs by flow cytometry
T1 sequence (whole entry): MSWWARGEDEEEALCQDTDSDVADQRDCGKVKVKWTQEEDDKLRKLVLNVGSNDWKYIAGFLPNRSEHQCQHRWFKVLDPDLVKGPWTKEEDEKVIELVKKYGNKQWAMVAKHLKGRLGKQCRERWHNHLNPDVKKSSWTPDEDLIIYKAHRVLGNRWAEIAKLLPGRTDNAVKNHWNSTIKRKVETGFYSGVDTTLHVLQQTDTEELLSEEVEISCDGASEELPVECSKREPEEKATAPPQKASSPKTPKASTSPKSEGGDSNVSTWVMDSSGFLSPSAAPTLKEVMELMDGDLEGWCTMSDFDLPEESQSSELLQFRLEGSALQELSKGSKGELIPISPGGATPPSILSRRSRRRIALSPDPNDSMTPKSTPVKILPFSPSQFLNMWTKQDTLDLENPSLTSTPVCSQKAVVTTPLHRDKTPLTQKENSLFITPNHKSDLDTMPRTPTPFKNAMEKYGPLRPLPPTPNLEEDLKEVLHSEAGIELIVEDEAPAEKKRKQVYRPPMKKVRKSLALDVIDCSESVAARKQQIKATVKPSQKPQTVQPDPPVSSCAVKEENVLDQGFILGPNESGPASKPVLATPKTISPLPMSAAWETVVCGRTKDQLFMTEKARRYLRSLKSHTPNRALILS
Outline: (§2)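 Wild-type embryos exposed 24–30 hpf (6 h at 28.5 °C) to […] drug. Embryos disaggregated, immunostained for pH3 and DNA content measured by flow cytometry (G1/S/G2M fractions). For S-phase confirmation, embryos labelled with BrdU and incorporation read by whole-mount immunostaining and FACS.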

[6] = target: T1, B-myb (Danio rerio); test: Inhibition of B-myb-mediated mitotic deffects in wild-type zebrafish assessed as number of centrosomes in pH3 -positive cells at […] at 24 hrs post fertilization by pH3 and […] staining; assay type: cell-based
[7] = organism: Danio rerio; test: Inhibition of B-myb-mediated mitotic deffects in zebrafish bmyb mutant crb embryos assessed as suppression of cells without spindles at 8 mM at 24 hrs post fertilization by pH3 and alpha tubulin staining
Outline: (§3)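 Embryos treated overnight with […] drug, then double-stained for α-tubulin and pH3. Spindles counted in the body distal to the yolk ball. DAPI-stained cells with condensed chromatin counted manually in one field at the tail tip.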

[8] = target: T1, B-myb (Danio rerio); test: Inhibition of B-myb-mediated mitotic deffects in wild-type Zebrafish assessed as suppression of cells without spindles at […] at 24 hrs post fertilization by pH3 and alpha tubulin staining; outline: as §3
[9] = organism: Danio rerio; test: Inhibition of B-myb-mediated mitotic deffects in zebrafish bmyb mutant crb embryos at […]; conditions: TDE = time-dependent effect
Outline: (§4)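 crb heterozygote incrosses; embryos in E3 with 1% DMSO at 28.5 °C, compound added at 4 hpf and kept until 24 hpf ([…] except in dose-response). Fixed in 4% paraformaldehyde and whole-mount stained for serine-10-phosphorylated histone H3. All pH3-positive cells in the tail distal to the yolk extension counted, at least five embryos per condition. Embryos genotyped by RFLP. ED50 from dose-response.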

[10] = Induction of S to M phase cell cycle progression in zebrafish bmyb mutant embryo cells assessed as Brdu incorporation; assay type: functional, Danio rerio
[11] = organism: Danio rerio; test: Inhibition of B-myb-mediated mitotic deffects in zebrafish bmyb mutant crb embryos assessed as increase in cyclin B1 mRNA expression
Outline: (§5)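 Wild-type and crb embryos treated with […] drug, then whole-mount in situ hybridization for cyclin B1.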

[12] = organism: Danio rerio; test: Inhibition of B-myb-mediated mitotic deffects in zebrafish bmyb mutant crb embryos assessed as number of centrosomes in pH3 -positive cells at […] at 24 hrs post fertilization by pH3 and gamma tubulin staining; assay type: cell-based
Outline: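 Centrosomes detected with a monoclonal anti-γ-tubulin antibody (1:1,000) in embryos treated overnight with […] drug.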

[13] = organism: Danio rerio; test: Inhibition of B-myb-mediated mitotic deffects in zebrafish bmyb mutant crb embryos assessed as reduction in abnormalities in mitotic spindle by pH3 and alpha tubulin staining; conditions: concentration not given here; outline: as §3
[14] = organism: Danio rerio; test: Inhibition of B-myb-mediated mitotic deffects in zebrafish bmyb mutant crb embryos assessed as suppression of apoptosis at 8 mM at 24 hrs post fertilization by TUNEL assay
Outline: (§6)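 Embryos treated overnight (from 4 hpf) with […] drug, washed at 24 hpf. Apoptosis read by TUNEL staining at 24 hpf, and by brain opacity morphology at 30 hpf.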

[15] = organism: Danio rerio; test: Inhibition of B-myb-mediated mitotic deffects in zebrafish bmyb mutant crb embryos assessed as prometaphase arrest at 10 uM by pH3 and alpha tubulin staining
[16] = target: T1, B-myb (Danio rerio); test: Inhibition of B-myb-mediated mitotic deffects in wild-type zebrafish assessed as suppression of apoptosis at […] at 24 hrs post fertilization by TUNEL assay; outline: as §6
[17] = target: T1, B-myb (Danio rerio); test: Inhibition of B-myb mediated mitotic deffects in wild-type zebrafish assessed as suppression of polyploidy at […] at 24 hrs post fertilization […]
Outline: (§7)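 Control and treated embryos, […] overnight, disaggregated and DNA content (2n/4n/8n) measured by flow cytometry. Individual-embryo FACS used a cell-suspension aliquot for genotyping.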

[18] = organism: Danio rerio; test: Inhibition of B-myb-mediated mitotic deffects in zebrafish bmyb mutant crb embryos; outline: as §4
[19] = organism: Danio rerio; test: Inhibition of B-myb-mediated mitotic deffects in zebrafish bmyb mutant embryo assessed as increase in mitotic cells with condensed chromatin at 10 uM by pH3 and alpha tubulin staining; assay type: cell-based
[20] = organism: Danio rerio; test: Inhibition of B-myb-mediated mitotic deffects in zebrafish bmyb mutant crb embryos assessed as suppression of polyploidy at 8 mM at 24 hrs post fertilization by TUNEL assay; outline: as §7
[21] = target: T1, B-myb (Danio rerio); test: Inhibition of B-myb-mediated mitotic deffects in wild-type zebrafish embryo assessed as accumulation of cells in early S phase at […] at 24 hrs post fertilization for 6 hrs by flow cytometry in presence of 10 mM BrdU; outline: as §2
[22] = target: T1, B-myb (Danio rerio); test: Inhibition of B-myb-mediated mitotic deffects in wild-type zebrafish assessed as increase in cyclin B1 mRNA expression; outline: as §5

SMILES: NC(=O)NO
- inhibition [1]: Active
- inhibition [2]: Active

SMILES: C[C@@]1(CO)[C@H](O)CC[C@@]2(C)[C@H]1CC[C@H]1C[C@@H]3C[C@@]12CC[C@]3(O)CO
- inhibition [1]: Active
- inhibition [2]: Active
- inhibition [3]: Active
- inhibition [4]: Active

SMILES: O=C(Nc1ncccc1O)C12CC3CC(CC(C3)C1)C2 [PERSYNTHAMIDE]
- inhibition [5]: Active
- inhibition [6]: Active
- inhibition [7]: Active
- inhibition [8]: Active
- inhibition [9]: tde
- Activity [10]: 60%
- inhibition [11]: Active
- inhibition [12]: Active
- inhibition [13]: 55%
- inhibition [14]: Active
- inhibition [15]: Active
- inhibition [16]: Active
- inhibition [17]: Active
- ED50 [18]: 5 µM
- fold change (FC) [19]: 4
- inhibition [20]: Active
- inhibition [21]: Active
- inhibition [22]: Active
